Active and inactive are the calls of the source. No cut-off for these calls is given here.
Legend:
Nucleic Acid [1] = experiment: Binding affinity to DNA (unknown origin) assessed as DNA intercalation by UV-visible spectrophotometry in presence of Cu2+; type: nucleic-acid assay
CCRF-CEM [2] = experiment: Induction of apoptosis in human CCRF-CEM cells assessed as inhibition of DNA synthesis at IC50 after 24 hrs by propidium iodide/BrdU staining by flow cytometry; type: functional; design: scale not given: the % may be the effect or the level left
Nucleic Acid [3] = experiment: Binding affinity to DNA (unknown origin) assessed as DNA intercalation by UV-visible spectrophotometry in presence of Ni2+; type: nucleic-acid assay
HCT-116 [4] = experiment: Selectivity index, ratio of IC50 for human MRC5 cells to IC50 for human HCT116 cells; type: functional
K562 [5] = experiment: Selectivity index, ratio of IC50 for human MRC5 cells to IC50 for human K562 cells; type: functional
Pichia kudriavzevii = experiment: Antifungal activity against Candida crusei up to 200 uM after 24 to 48 hrs by broth microdilution method; type: functional, organism-based
[6] = Metal chelating activity of the compound assessed as formation of Mn2+ complex by UV-vis spectrometry; type: physicochemical
[7] = Metal chelating activity of the compound assessed as formation of Fe3+ complex by UV-vis spectrometry; type: physicochemical
[8] = Metal chelating activity of the compound assessed as formation of Fe2+ complex by UV-vis spectrometry; type: physicochemical
MRC5 [9] = experiment: Selectivity index, ratio of IC50 for human MRC5 cells to IC50 for human K562-TAX cells; type: functional
A549 [10] = experiment: Selectivity index, ratio of IC50 for human MRC5 cells to IC50 for human A549 cells; type: functional
[11] = Cytostatic activity against human K562-TAX cells after 72 hrs by MTT assay; type: functional, cell-based
How it was run: (§1)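 Cells were seeded at 25,000–30,000 per well and pre-incubated for 24 h at 37°C in 5% CO2. Four-fold compound dilutions were added in duplicate and incubated for 72 h. MTT was added for 1–4 h, and formazan was dissolved in 10% aq SDS (pH 5.5) overnight at 37°C. OD was read at 540 nm. IC50 came from dose-response curves, mean ± SD of eight independent experiments.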

[12] = Cytostatic activity against human HCT116 cells after 72 hrs by MTT assay; type: functional, cell-based; details: HCT-116, 72 h; how it was run: as §1
CEM-DNR = experiment: Selectivity index, ratio of IC50 for human MRC5 cells to IC50 for human CEM-DNR cells; type: functional
K562 [13] = experiment: Cytostatic activity against human K562 cells after 72 hrs by MTT assay; type: functional, cell-based; details: K562, 72 h; how it was run: as §1
Staphylococcus aureus [14] = experiment: Antimicrobial activity against methicillin-resistant Staphylococcus aureus MRSA 4591 up to 200 uM after 24 to 48 hrs by broth microdilution method; type: functional, organism-based
Staphylococcus aureus [15] = experiment: Antimicrobial activity against Staphylococcus aureus CCM 3953 up to 200 uM after 24 to 48 hrs by broth microdilution method; type: functional, organism-based
[16] = test system: Staphylococcus haemolyticus; experiment: Antimicrobial activity against methicillin-resistant Staphylococcus haemolyticus A1/16568 up to 200 uM after 24 to 48 hrs by broth microdilution method; type: functional, organism-based
BJ [17] = experiment: Selectivity index, ratio of IC50 for human BJ cells to IC50 for human HCT116 cells; type: functional
MRC5 [18] = experiment: Cytostatic activity against human MRC5 cells after 72 hrs by MTT assay; type: ADME, cell-based; details: MRC5, 72 h; how it was run: as §1
[19] = Metal chelating activity of the compound assessed as formation of Zn2+ complex by UV-vis spectrometry; type: physicochemical
CCRF-CEM [20] = experiment: Induction of apoptosis in human CCRF-CEM cells assessed as mitotic cells at 5 times IC50 after 24 hrs by pH3Ser10+ labeling-based flow cytometry; type: functional
Pseudomonas aeruginosa = experiment: Antimicrobial activity against Pseudomonas aeruginosa CCM 395 up to 200 uM after 24 to 48 hrs by broth microdilution method; type: functional, organism-based
Candida parapsilosis = experiment: Antifungal activity against Candida parapsilosis up to 200 uM after 24 to 48 hrs by broth microdilution method; type: functional, organism-based
CCRF-CEM [21] = experiment: Induction of apoptosis in human CCRF-CEM cells assessed as apoptotic cells at IC50 after 24 hrs by propidium iodide staining-based flow cytometry; type: functional
How it was run: (§2)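 Cells were then fixed in 70% ethanol, washed in hypotonic citrate buffer, treated with RNase (50 µg/mL) and stained with propidium iodide. Flow cytometry used a 488 nm laser. Apoptosis was scored as the percentage of particles with propidium content below G0/G1.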

A549 [22] = experiment: Selectivity index, ratio of IC50 for human BJ cells to IC50 for human A549 cells; type: functional
CCRF-CEM [23] = experiment: Cell cycle arrest in human CCRF-CEM cells assessed as accumulation at G2/M phase at IC50 after 24 hrs by propidium iodide staining-based flow cytometry; type: functional; how it was run: as §2
Enterococcus faecalis = experiment: Antimicrobial activity against Enterococcus faecalis CCM 4224 up to 200 uM after 24 to 48 hrs by broth microdilution method; type: functional, organism-based
[24] = Metal chelating activity of the compound assessed as formation of Cu2+ complex by UV-vis spectrometry; type: physicochemical
[25] = Metal chelating activity of the compound assessed as formation of Ca2+ complex by UV-vis spectrometry; type: physicochemical
[26] = Metal chelating activity of the compound assessed as formation of Cr3+ complex by UV-vis spectrometry; type: physicochemical
HCT-116 [27] = experiment: Selectivity index, ratio of IC50 for human MRC5 cells to IC50 for human p53-/- HCT116 cells; type: functional
CCRF-CEM [28] = experiment: Induction of apoptosis in human CCRF-CEM cells assessed as inhibition of DNA synthesis at 5 times IC50 after 24 hrs by propidium iodide/BrdU staining by flow cytometry; type: functional; design: scale not given: the % may be the effect or the level left
Candida tropicalis = experiment: Antifungal activity against Candida tropicalis up to 200 uM after 24 to 48 hrs by broth microdilution method; type: functional, organism-based
[29] = Metal chelating activity of the compound assessed as formation of Ni2+ complex by UV-vis spectrometry; type: physicochemical
Nucleic Acid [30] = experiment: Binding affinity to DNA (unknown origin) assessed as DNA intercalation by UV-visible spectrophotometry in presence of Co2+; type: nucleic-acid assay
CCRF-CEM [31] = experiment: Cell cycle arrest in human CCRF-CEM cells assessed as accumulation at G0/G1 phase at 5 times IC50 after 24 hrs by propidium iodide staining-based flow cytometry; type: functional; how it was run: as §2
CCRF-CEM [32] = experiment: Induction of apoptosis in human CCRF-CEM cells assessed as inhibition of RNA synthesis at 5 times IC50 after 24 hrs by propidium iodide/BrU staining by flow cytometry; type: functional; design: scale not given: the % may be the effect or the level left
CCRF-CEM [33] = experiment: Cell cycle arrest in human CCRF-CEM cells assessed as accumulation at S phase at IC50 after 24 hrs by propidium iodide staining-based flow cytometry; type: functional; how it was run: as §2
Nucleic Acid [34] = experiment: Binding affinity to DNA (unknown origin) assessed as DNA intercalation by UV-visible spectrophotometry in presence of Zn2+; type: nucleic-acid assay
Nucleic Acid [35] = experiment: Binding affinity to DNA (unknown origin) assessed as DNA intercalation by UV-visible spectrophotometry; type: nucleic-acid assay
CCRF-CEM [36] = experiment: Cell cycle arrest in human CCRF-CEM cells assessed as accumulation at S phase at 5 times IC50 after 24 hrs by propidium iodide staining-based flow cytometry; type: functional; how it was run: as §2
[37] = Cytostatic activity against human p53-/- HCT116 cells after 72 hrs by MTT assay; type: functional, cell-based; details: HCT-116, 72 h; how it was run: as §1
BJ [38] = experiment: Selectivity index, ratio of IC50 for human BJ cells to IC50 for human p53-/- HCT116 cells; type: functional

COc1ccc(O)c(/C=N/NC(=O)c2ccc3c4c(ccc3c2)N2Cc3c(ccc5cc(C(=O)N/N=C/c6cc(OC)ccc6O)ccc35)N(C4)C2)c1
Activity (Nucleic Acid [1]): Active
Activity (CCRF-CEM [2]): 50.98%
Activity (Nucleic Acid [3]): Active
Ratio IC50 (HCT-116 [4]): 622.3
Ratio IC50 (K562 [5]): 357.2
Activity (Pichia kudriavzevii): inactive
Activity [6]: Not Active
Activity [7]: Active
Activity [8]: Not Active
Ratio IC50 (MRC5 [9]): 137.7
Ratio IC50 (A549 [10]): 123.2
IC50 [11]: 210 nM
IC50 [12]: 50 nM
Ratio IC50 (CEM-DNR): 13.3
IC50 (K562 [13]): 80 nM
Activity (Staphylococcus aureus [14]): inactive
Activity (Staphylococcus aureus [15]): inactive
Activity [16]: inactive
Ratio IC50 (BJ [17]): 622.3
IC50 (MRC5 [18]): 110 nM
Activity [19]: Active
Activity (CCRF-CEM [20]): 0.67%
Activity (Pseudomonas aeruginosa): inactive
Activity (Candida parapsilosis): inactive
Activity (CCRF-CEM [21]): 12.97%
Ratio IC50 (A549 [22]): 123.2
Activity (CCRF-CEM [23]): 15.97%
Activity (Enterococcus faecalis): inactive
Activity [24]: Active
Activity [25]: Not Active
Activity [26]: Not Active
Ratio IC50 (HCT-116 [27]): 495
Activity (CCRF-CEM [28]): 31.78%
Activity (Candida tropicalis): inactive
Activity [29]: Active
Activity (Nucleic Acid [30]): Active
Activity (CCRF-CEM [31]): 39.05%
Activity (CCRF-CEM [32]): 56.37%
Activity (CCRF-CEM [33]): 54.03%
Activity (Nucleic Acid [34]): Active
Activity (Nucleic Acid [35]): inactive
Activity (CCRF-CEM [36]): 48.55%
IC50 [37]: 60 nM
Ratio IC50 (BJ [38]): 495

O=C(N/N=C/c1cc(O)ccc1O)c1ccc2c3c(ccc2c1)N1Cc2c(ccc4cc(C(=O)N/N=C/c5cc(O)ccc5O)ccc24)N(C3)C1
Activity (Nucleic Acid [1]): Active
Activity (CCRF-CEM [2]): 50.15%
Activity (Nucleic Acid [3]): Active
Ratio IC50 (HCT-116 [4]): 9.1
Ratio IC50 (K562 [5]): 8
Activity (Pichia kudriavzevii): inactive
Activity [6]: Not Active
Activity [7]: Active
Activity [8]: Not Active
Ratio IC50 (MRC5 [9]): 13.8
Ratio IC50 (A549 [10]): 20.9
IC50 [11]: 260 nM
IC50 [12]: 390 nM
Ratio IC50 (CEM-DNR): 1.4
IC50 (K562 [13]): 440 nM
Activity (Staphylococcus aureus [14]): inactive
Activity (Staphylococcus aureus [15]): inactive
Activity [16]: inactive
Ratio IC50 (BJ [17]): 9.1
IC50 (MRC5 [18]): 550 nM
Activity [19]: Active
Activity (CCRF-CEM [20]): 2.39%
Activity (Pseudomonas aeruginosa): inactive
Activity (Candida parapsilosis): inactive
Activity (CCRF-CEM [21]): 3.99%
Ratio IC50 (A549 [22]): 20.9
Activity (CCRF-CEM [23]): 17.9%
Activity (Enterococcus faecalis): inactive
Activity [24]: Active
Activity [25]: Not Active
Activity [26]: Not Active
Ratio IC50 (HCT-116 [27]): 29
Activity (CCRF-CEM [28]): 55.96%
Activity (Candida tropicalis): inactive
Activity [29]: Active
Activity (Nucleic Acid [30]): Active
Activity (CCRF-CEM [31]): 21.32%
Activity (CCRF-CEM [32]): 43.16%
Activity (CCRF-CEM [33]): 44.72%
Activity (Nucleic Acid [34]): Active
Activity (Nucleic Acid [35]): inactive
Activity (CCRF-CEM [36]): 58.22%
IC50 [37]: 120 nM
Ratio IC50 (BJ [38]): 29
